Data set [1] concerns MCF7. Description: Effect on HSP90 level in human MCF7 cells at 1.5 times IC50 measured after 48 hrs by western blot analysis. In kind it is cell-based. To be noted: mcf7, 48 h. In a few lines:
(§1)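 Cells seeded in 6-well plates, 24 h at 37 °C, 5% CO2, then exposed 48 h to compound or 17-AAG in DMSO (1% final) or to vehicle. Lysed 2 h on ice in buffer with protease and phosphatase inhibitors, sonicated, protein measured by BCA. Equal protein run on SDS-PAGE, moved to PVDF, primary antibodies overnight at 4 °C, HRP secondary 1 h, ECL chemiluminescence.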
In general terms: In western blotting, separated proteins are transferred to a membrane and probed.

Data set [2] relates to MDA-MB-468. Description: Effect on actin level in human MDA-MB-468 cells at 1.5 times IC50 measured after 48 hrs by western blot analysis. In kind it is cell-based. To be noted: mda-mb-468, 48 h. In a few lines: as §1
The target of data set [3] is T1, Heat shock protein HSP90 (Homo sapiens) (UniProt P07900+P08238). The data set can be described thus: Inhibition of HSP90 in human MCF7 cells assessed as ER-alpha protein degradation at 1.5 times IC50 measured after 48 hrs by western blot analysis. In kind it is cell-based. In short, it runs like this:
as §1

Data set [4] concerns the target T1, Heat shock protein HSP90 (Homo sapiens). Description: Inhibition of HSP90 in human MCF-7 cells assessed as ER-alpha protein degradation at 1.5 times IC50 measured after 48 hrs by western blot analysis.
Data set [5] concerns MCF7. Description: Antiproliferative activity against human MCF7 cells measured after 48 hrs by MTT assay. It is filed as functional, cell-based. To be noted: MCF7, 48 h. In short, it runs like this:
(§2)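 Cells grown in DMEM with 2 mM L-glutamine, penicillin/streptomycin and 5% FBS at 37 °C, 5% CO2; seeded 6000/well in 96-well plates, attached 24 h. Compounds added over a concentration range in DMSO (1% final), 48 h. MTT (2.5 mg/mL in PBS) added for 3.5 h, formazan dissolved in DMSO, OD 570 nm. Growth relative to 1% DMSO; IC50 from separate triplicate experiments.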
Background: Formazan colour is commonly taken as a measure of viable cells.

Data set [6] deals with T1, Heat shock protein HSP90 (Homo sapiens). The data set can be described thus: Inhibition of HSP90 in human MCF7 cells assessed as Raf-1 protein degradation at 1.5 times IC50 measured after 48 hrs by western blot analysis. It is filed as cell-based. In a few lines:
as §1

In data set [7] the test system is MDA-MB-468. The data set can be described thus: Antiproliferative activity against human MDA-MB-468 cells measured after 48 hrs by MTT assay. In kind it is functional, cell-based. The settings on record: MDA-MB-468, 48 h. In short, it runs like this:
as §2

Data set [8] relates to MDA-MB-468. The data set can be described thus: Effect on HSP90 level in human MDA-MB-468 cells at 1.5 times IC50 measured after 48 hrs by western blot analysis. In kind it is cell-based. To be noted: mda-mb-468, 48 h. In short, it runs like this: as §1
Data set [9] relates to MDA-MB-468. The data set can be described thus: Effect on cell cycle distribution in human MDA-MB-468 cells assessed as accumulation at G2/M-phase at 2 uM measured after 48 hrs by propidium iodide staining-based flow cytometry. In kind it is functional. In a few lines: (§3)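 MDA-MB-468 seeded 40,000/well in 24-well plates, 24 h at 37 °C, 5% CO2, then treated 48 h with compounds in DMSO (1% final). Cells trypsinized, washed in PBS, fixed in 70% ethanol, rehydrated in PBS, stained with propidium iodide in PBS. Phase distribution (G1, S, G2/M, polyploid, subG1) read by flow cytometry.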

In data set [10] the test system is MDA-MB-468. Description: Induction of apoptosis in human MDA-MB-468 cells at 2 uM measured after 48 hrs by Annexin V-FITC/propidium iodide staining-based flow cytometry. In kind it is functional, cell-based. In short, it runs like this:
(§4)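 Cells incubated 24 h at 37 °C, 5% CO2, then given compounds in DMSO (1% final) for 48 h. Floating and trypsinized adherent cells pooled, PBS-washed, stained with annexin V-FITC plus propidium iodide in binding buffer, 15 min on ice in the dark. Flow cytometry, ≥10 000 events per sample; annexin V-positive cells scored as apoptotic.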
A general note: Flow cytometry measures light scatter and fluorescence of single cells or particles in a stream.

Data set [11] concerns the target T1, Heat shock protein HSP90 (Homo sapiens). The data set can be described thus: Inhibition of HSP90 in human MDA-MB-468 cells assessed as Raf-1 protein degradation at 1.5 times IC50 measured after 48 hrs by western blot analysis. In kind it is cell-based. In short, it runs like this: as §1
The test system of data set [12] is MCF7. Description: Effect on actin level in human MCF7 cells at 1.5 times IC50 measured after 48 hrs by western blot analysis. In kind it is cell-based. To be noted: mcf7, 48 h. In a few lines:
as §1

Data set [13] addresses T1, Heat shock protein HSP90 (Homo sapiens). Description: Inhibition of HSP90 in human MCF7 cells assessed as induction of prosurvival heat shock response at 1.5 times IC50 measured after 48 hrs by Western blot analysis. In kind it is cell-based. In short, it runs like this:
as §1

The test system of data set [14] is MDA-MB-468. The data set can be described thus: Effect on cell cycle distribution in human MDA-MB-468 cells assessed as accumulation at G2/M-phase at 4 uM measured after 48 hrs by propidium iodide staining-based flow cytometry. In kind it is functional. In short, it runs like this: as §3
For data set [15], the system named is MDA-MB-468. The data set can be described thus: Induction of apoptosis in human MDA-MB-468 cells at 4 uM measured after 48 hrs by Annexin V-FITC/propidium iodide staining-based flow cytometry. In kind it is functional, cell-based. In short, it runs like this:
as §4

Active and inactive are the calls of the source. No cut-off for these calls is given here. A value given as a limit tells only on which side of the number the result lay.

Broadly, the IC50 is the concentration that inhibits the measured activity by half. Higher therefore signals weaker potency. On to `CN(C)CCNc1cc2c(cn1)cc(NC(=O)c1cccc(-c3ccccc3)c1)c(=O)n2C`, for which the Activity entry was “Toxic” with MCF7 [1], “Non-toxic” in the data set on MDA-MB-468 [2], “Toxic” with MDA-MB-468 [8] and “Non-toxic” with MCF7 [12]. For the same compound, the inhibition entry in [3], in data set [4], in data set [6], in [11] and in data set [13] was “Active” in each case. The IC50 in the data set with MCF7 [5] is 1.93 µM; in the data set on MDA-MB-468 [7], 1.68 µM. For the same compound, in the data set with MDA-MB-468 [9], the result was inactive. In addition, in the data set with MDA-MB-468 [10], the result was Active.
For the compound `Cn1c(=O)c(NC(=O)c2ccc(N)cc2)cc2cnc(NCCN3CCOCC3)cc21`, the IC50 in the data set with MCF7 [5] and in the data set on MDA-MB-468 [7] was above 100 µM each time.
As for `COc1cccc(C(=O)Nc2cc3cnc(NCCN4CCOCC4)cc3n(C)c2=O)c1`, the IC50 in the data set with MCF7 [5] and in the data set with MDA-MB-468 [7] was above 100 µM throughout.
For `COc1cccc(C(=O)Nc2cc3cnc(NCCN(C)C)cc3n(C)c2=O)c1`, the IC50 with MCF7 [5] worked out at 43.2 µM; in the data set with MDA-MB-468 [7], 17.4 µM.
On to `CN(C)CCNc1cc2c(cn1)cc(NC(=O)c1ccc(Cl)cc1)c(=O)n2C`, for which the Activity result in the data set on MCF7 [1], in the data set on MDA-MB-468 [2], with MDA-MB-468 [8] and in the data set on MCF7 [12] was “Non-toxic” in each case. Moreover, the inhibition entry in data set [3], in [4], in data set [6] and in data set [11] was “Active” throughout. Moreover, the results for the IC50 in the data set with MCF7 [5] and in the data set on MDA-MB-468 [7] were 3.09 µM and 1.64 µM, respectively. Moreover, the result in the data set with MDA-MB-468 [9] and in the data set with MDA-MB-468 [10] was Active.
Take `COc1cc(C(=O)Nc2cc3cnc(NCCN4CCOCC4)cc3n(C)c2=O)cc(OC)c1OC`: the IC50 in the data set on MCF7 [5] was 48.6 µM; in the data set with MDA-MB-468 [7], above 100 µM.
On to `CCCNc1cc2c(cn1)cc(NC(=O)c1cccc(-c3ccccc3)c1)c(=O)n2C`, for which the Activity entry in the data set on MCF7 [1], in the data set with MDA-MB-468 [2], with MDA-MB-468 [8] and in the data set on MCF7 [12] was “Non-toxic” throughout. The inhibition entry in [3], in data set [4], in [6] and in data set [11] was “Active” throughout. Besides, the IC50 was 6 µM in the data set on MCF7 [5] and 1.87 µM with MDA-MB-468 [7]. Moreover, the result with MDA-MB-468 [9] was Active. In addition, the outcome in the data set on MDA-MB-468 [10] was inactive.
For the compound `CC(=O)Nc1cc2cnc(NCCN(C)C)cc2n(C)c1=O`, the 50% inhibitory concentration (IC50) in the data set with MCF7 [5] and with MDA-MB-468 [7] was above 100 µM throughout.
As for `COc1ccc(C(=O)Nc2cc3cnc(NCCN(C)C)cc3n(C)c2=O)cc1`, the IC50 in the data set on MCF7 [5] amounted to 37.3 µM; with MDA-MB-468 [7], 15.7 µM.
On the same counts, the results for `Cn1c(=O)c(NC(=O)c2cc3ccccc3s2)cc2cnc(NCCN3CCOCC3)cc21` are above 100 µM and above 100 µM.
Consider `CN(C)CCNc1cc2c(cn1)cc(NC(=O)/C=C/c1ccccc1)c(=O)n2C`, for which the IC50 with MCF7 [5] is 27.4 µM; in the data set on MDA-MB-468 [7], 12.1 µM.
On the same counts, the results for `COc1cc(C(=O)Nc2cc3cnc(NCCN(C)C)cc3n(C)c2=O)cc(OC)c1OC` are 21.5 µM and 15.6 µM.
With `CO[C@@H]1[C@@H](OC(N)=O)[C@@H](O)[C@H](Oc2ccc3c(O)c(NC(=O)c4ccc(O)c(CC=C(C)C)c4)c(=O)oc3c2C)OC1(C)C` [NOVOBIOCIN], the 50% inhibitory concentration (IC50) is 293 µM in the data set on MCF7 [5] and 338 µM with MDA-MB-468 [7].
With `CN(C)CCNc1cc2c(cn1)cc(NC(=O)c1ccccc1)c(=O)n2C`, the half-maximal inhibitory concentration (IC50) with MCF7 [5] amounted to 35.1 µM; in the data set with MDA-MB-468 [7], 18.3 µM.
Take `Cn1c(=O)c(NC(=O)/C=C/c2ccccc2)cc2cnc(NCCN3CCOCC3)cc21`: the IC50 with MCF7 [5] and in the data set on MDA-MB-468 [7] was above 100 µM throughout.
Consider `Cn1c(=O)c(NC(=O)c2ccc(O)cc2)cc2cnc(NCCN3CCOCC3)cc21`, for which the IC50 with MCF7 [5] and in the data set with MDA-MB-468 [7] was above 100 µM each time.
Consider `COc1ccc(C(=O)Nc2cc3cnc(NCCN4CCOCC4)cc3n(C)c2=O)cc1`, for which the IC50 with MCF7 [5] and in the data set on MDA-MB-468 [7] was above 100 µM in each case.
For `Cn1c(=O)c(NC(=O)c2ccc(Cl)cc2)cc2cnc(NCCN3CCOCC3)cc21`, the IC50 was 6.35 µM in the data set on MCF7 [5] and above 100 µM in the data set on MDA-MB-468 [7].
`Cn1c(=O)c(NC(=O)c2cccc(-c3ccccc3)c2)cc2cnc(NCCN3CCOCC3)cc21`: the Activity result with MCF7 [1], with MDA-MB-468 [2], with MDA-MB-468 [8] and in the data set on MCF7 [12] was “Non-toxic” throughout. Moreover, the inhibition entry in data set [3], in data set [4], in [6] and in data set [11] was “Active” each time. The figures for the IC50 in the data set with MCF7 [5] and in the data set with MDA-MB-468 [7] were 4.85 µM and 1.96 µM, respectively. Besides, in the data set on MDA-MB-468 [9], the outcome was Active. Besides, the outcome with MDA-MB-468 [10] was inactive.
As for `CC(=O)Nc1cc2cnc(NCCN3CCOCC3)cc2n(C)c1=O`, the IC50 in the data set with MCF7 [5] and with MDA-MB-468 [7] was above 100 µM in each case.
Take `Cn1c(=O)c(NC(=O)c2ccncc2)cc2cnc(NCCN3CCOCC3)cc21`: the figures for the IC50 in the data set with MCF7 [5] and in the data set on MDA-MB-468 [7] were 4.47 µM and above 100 µM, respectively.
Regarding `CN(C)CCNc1cc2c(cn1)cc(NC(=O)c1ccc(N)cc1)c(=O)n2C`, the results for the IC50 with MCF7 [5] and in the data set on MDA-MB-468 [7] were 55.8 µM and 20.4 µM, respectively.
Taken in the same sequence, the figures for `Cn1c(=O)c(NC(=O)c2ccccc2)cc2cnc(NCCN3CCOCC3)cc21` were above 100 µM and above 100 µM.
`CN(C)CCNc1cc2c(cn1)cc(NC(=O)c1ccncc1)c(=O)n2C`: the 50% inhibitory concentration (IC50) was 36.6 µM in the data set with MCF7 [5] and 8.36 µM in the data set with MDA-MB-468 [7].
Regarding `COc1ccc(C(=O)Nc2cc3cnc(N4CCN(C)CC4)cc3n(C)c2=O)cc1`, the values for the IC50 in the data set on MCF7 [5] and in the data set on MDA-MB-468 [7] were 35.4 µM and 12.6 µM, respectively.
Turning to `CN(C)CCNc1cc2c(cn1)cc(NC(=O)c1cc3ccccc3s1)c(=O)n2C`, the Activity entry in the data set with MCF7 [1], with MDA-MB-468 [2], with MDA-MB-468 [8] and with MCF7 [12] was “Non-toxic” each time. Besides, the inhibition result in [3], in data set [4], in [6] and in data set [11] was “inactive” in each case. Besides, the result with MDA-MB-468 [14] and with MDA-MB-468 [15] was Active. The IC50 with MCF7 [5] worked out at 12 µM; in the data set with MDA-MB-468 [7] it was 3.57 µM.

Values taken from ChEMBL document CHEMBL3822361, “Novel 1,6-naphthyridin-2(1H)-ones as potential anticancer agents targeting Hsp90” (Eur J Med Chem, 2016).
